Experimental findings from ChEMBL document CHEMBL4819102, “SAR insights into TET2 catalytic domain inhibition: Synthesis of 2-Hydroxy-4-Methylene-pentanedicarboxylates” (Bioorg Med Chem, 2021) are described below.

Each structure is given as a SMILES string. Activity calls are given as the source filed them. The rule behind the calls is not given here.

Test system in the first assay: not listed separately
Put plainly: Inhibition of TET (unknown origin). Also on record: species or system Homo sapiens.
Conditions: not given
`O=C(O)/C=C/C(=O)O` [FUMARIC ACID]: the concentration for half-maximal inhibition (IC50) (in general, the concentration that inhibits the measured activity by half) came to 2.4 mM.

`CC(C)CC(NC(=O)C(=O)O)C(=O)O` (centres undefined) displayed an IC50 of 0.0181 mM.

Turning to `O=C(O)CNC(=O)C(=O)O` [N-OXALYLGLYCINE], half-maximal inhibition (IC50) was put at 0.08 mM.

In the case of `O=C(O)CC[C@H](O)C(=O)O`, 3.6 mM corresponded to half-maximal inhibition (IC50).

Compound `O=C(O)CCC(=O)O` [SUCCINIC ACID] yielded a 50% inhibitory concentration (IC50) of 2.8 mM.

Compound `O=C(O)CC[C@@H](O)C(=O)O` yielded an IC50 of 6.4 mM.

The target in another assay is T1, Methylcytosine dioxygenase TET1 (Homo sapiens, UniProt Q8NFU7). Put plainly: Inhibition of TET1 (unknown origin).
T1 sequence (Q8NFU7 whole entry): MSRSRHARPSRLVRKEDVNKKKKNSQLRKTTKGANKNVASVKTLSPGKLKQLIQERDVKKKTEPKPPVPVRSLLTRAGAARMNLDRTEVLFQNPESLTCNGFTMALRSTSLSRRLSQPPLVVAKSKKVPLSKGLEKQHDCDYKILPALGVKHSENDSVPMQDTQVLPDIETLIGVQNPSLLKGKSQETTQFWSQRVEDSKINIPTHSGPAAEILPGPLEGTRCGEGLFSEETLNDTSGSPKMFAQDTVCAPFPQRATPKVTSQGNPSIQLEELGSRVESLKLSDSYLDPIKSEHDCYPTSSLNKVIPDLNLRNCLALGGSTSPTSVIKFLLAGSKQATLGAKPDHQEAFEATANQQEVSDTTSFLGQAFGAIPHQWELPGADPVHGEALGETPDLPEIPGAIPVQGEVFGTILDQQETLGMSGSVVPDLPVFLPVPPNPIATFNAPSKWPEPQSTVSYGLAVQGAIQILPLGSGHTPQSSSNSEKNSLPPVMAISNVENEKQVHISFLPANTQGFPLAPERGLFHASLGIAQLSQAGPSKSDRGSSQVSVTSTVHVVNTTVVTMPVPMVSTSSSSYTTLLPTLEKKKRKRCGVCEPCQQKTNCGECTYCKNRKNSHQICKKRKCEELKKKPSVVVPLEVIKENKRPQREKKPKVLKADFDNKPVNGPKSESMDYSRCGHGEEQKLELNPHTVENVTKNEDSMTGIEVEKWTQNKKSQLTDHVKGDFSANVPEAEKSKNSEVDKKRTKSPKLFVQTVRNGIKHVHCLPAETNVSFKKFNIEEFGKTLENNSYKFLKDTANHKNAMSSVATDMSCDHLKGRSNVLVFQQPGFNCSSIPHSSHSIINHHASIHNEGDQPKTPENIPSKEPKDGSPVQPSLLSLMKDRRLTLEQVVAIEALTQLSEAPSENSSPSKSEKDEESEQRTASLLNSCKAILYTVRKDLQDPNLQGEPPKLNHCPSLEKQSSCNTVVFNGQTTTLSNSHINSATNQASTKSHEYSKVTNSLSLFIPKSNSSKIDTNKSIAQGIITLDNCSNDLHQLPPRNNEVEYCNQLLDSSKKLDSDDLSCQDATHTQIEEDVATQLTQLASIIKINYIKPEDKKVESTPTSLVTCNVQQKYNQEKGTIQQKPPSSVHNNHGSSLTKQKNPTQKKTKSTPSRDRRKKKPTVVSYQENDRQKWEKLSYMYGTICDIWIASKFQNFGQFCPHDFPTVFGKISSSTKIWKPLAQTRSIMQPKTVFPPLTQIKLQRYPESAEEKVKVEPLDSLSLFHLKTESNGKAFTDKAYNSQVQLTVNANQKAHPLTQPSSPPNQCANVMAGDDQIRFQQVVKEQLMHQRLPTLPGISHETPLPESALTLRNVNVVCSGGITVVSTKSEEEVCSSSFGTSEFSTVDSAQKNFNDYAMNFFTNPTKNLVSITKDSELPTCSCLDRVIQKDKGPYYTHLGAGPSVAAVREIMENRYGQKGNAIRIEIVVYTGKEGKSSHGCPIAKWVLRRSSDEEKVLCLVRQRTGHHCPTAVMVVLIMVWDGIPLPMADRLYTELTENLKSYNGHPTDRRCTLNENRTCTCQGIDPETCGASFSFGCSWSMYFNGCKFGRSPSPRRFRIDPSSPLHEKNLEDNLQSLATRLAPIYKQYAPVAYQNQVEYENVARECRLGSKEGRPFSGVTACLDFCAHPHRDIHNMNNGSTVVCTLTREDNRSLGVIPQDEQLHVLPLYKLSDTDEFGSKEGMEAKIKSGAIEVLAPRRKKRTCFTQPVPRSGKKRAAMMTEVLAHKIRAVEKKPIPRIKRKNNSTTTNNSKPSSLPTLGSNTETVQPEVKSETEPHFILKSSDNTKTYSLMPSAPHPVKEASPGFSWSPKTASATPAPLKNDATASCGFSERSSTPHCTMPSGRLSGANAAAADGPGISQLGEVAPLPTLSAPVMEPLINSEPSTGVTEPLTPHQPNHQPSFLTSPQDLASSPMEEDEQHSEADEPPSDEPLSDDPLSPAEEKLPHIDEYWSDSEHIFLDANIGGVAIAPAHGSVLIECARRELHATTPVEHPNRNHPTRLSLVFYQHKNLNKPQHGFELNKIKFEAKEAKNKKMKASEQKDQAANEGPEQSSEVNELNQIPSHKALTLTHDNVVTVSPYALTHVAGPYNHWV
Conditions: not given
The compound `O=C(C[C@@H](O)CCc1ccc(O)c(O)c1)O[C@@H]1Cc2c(O)cc(O)cc2C[C@@H]1c1ccc(O)c(O)c1` registered a half-inhibitory concentration (IC50) of 3.48 µM.

In a further assay the target is T2, Methylcytosine dioxygenase TET3 (Homo sapiens, UniProt O43151). Put plainly: Inhibition of TET3 (unknown origin).
Conditions: not given
For `O=C(C[C@@H](O)CCc1ccc(O)c(O)c1)O[C@@H]1Cc2c(O)cc(O)cc2C[C@@H]1c1ccc(O)c(O)c1`, the half-inhibitory concentration (IC50) was determined as 2310 nM.

The next assay deals with T1, Methylcytosine dioxygenase TET1. Put plainly: Inhibition of TET1 (unknown origin) at 10 mM in presence of alpha-KG relative to control.
Conditions: not given
Take `O=C(O)CC[C@@H](O)C(=O)O`: the inhibition (commonly the relative decrease from the control value, in per cent) amounted to 28%.

A further assay shares this target. Put plainly: Inhibition of TET1 (unknown origin) at 50 mM in presence of alpha-KG relative to control.
Conditions: not given
Turning to `O=C(O)CC[C@@H](O)C(=O)O`, the inhibition was found to be 47%.

The next assay has as its system THP-1. Put plainly: Inhibition of TET in human THP-1 cells assessed as reduction in 5hmc/5mc level at 25 uM incubated for 12 hrs by dot blot analysis relative to control.
Conditions: not given
Format: cell-based. An outline of the steps:
(§1)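 THP1 cells at 0.3x10^6/mL exposed 12 h to ester prodrugs (25, 50, 100 µM) with 100 µM sodium ascorbate. Genomic DNA denatured in NaOH/EDTA at 95 °C, two-fold serial dilutions dot-blotted, probed with anti-5hmC and anti-5mC antibodies, and loading checked by methylene blue. Inhibition taken from the 5hmC/5mC ratio; means of at least three experiments, below 5% reported not detected.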
As to `CCOC(=O)C(O)CC1(C(=O)OCC)CC1` (racemic), the inhibition was less than 5%.

`C=C(CC(C)(O)C(=O)OCC)C(=O)OCC` (racemic): the inhibition was found to be 54%.

With `CCC(CC(=O)C(=O)OC)C(=O)OC` (centres undefined), the inhibition is less than 5%.

Regarding `COC(=O)CCC(=O)C(=O)OC`, the inhibition is less than 5%.

Take `CCOC(=O)C(C)CC(O)C(=O)OCC` (racemic): the inhibition is less than 5%.

As to `COC(=O)C(=O)CC(C)C(=O)OC` (centres undefined), the inhibition is less than 5%.

Regarding `C=C(CC(O)(C(=O)OCC)C(F)(F)F)C(=O)OCC` (racemic), the inhibition turned out to be 49%.

Consider `COC(=O)CCC(O)C(=O)OC` (centres undefined), for which the inhibition was found to be 9%.

In the case of `C=C(CC(Cl)C(=O)OC)C(=O)OC` (centres undefined), the inhibition amounted to 40%.

As to `C=C(NC(C)=O)C(=O)OC`, the inhibition is less than 5%.

Turning to `C=C(CC(C)O)C(=O)OCC` (racemic), the inhibition was 15%.

Consider `C=C(CC(F)C(=O)OCC)C(=O)OCC` (racemic), for which the inhibition is 9%.

`C=C(CC(O)(C(=O)OCC)C(C)C)C(=O)OCC` (racemic): the inhibition worked out at 17%.

Regarding `CCOC(=O)C(C)CC(F)(F)C(=O)OCC` (centres undefined), the inhibition turned out to be 14%.

Take `COC(=O)/C=C/C(=O)C(=O)OC`: the inhibition stood at 7%.

`C=C(CC(F)(F)C(=O)OCC)C(=O)OCC`: the inhibition amounted to 12%.

`C=C(CC(O)(CC)C(=O)OCC)C(=O)OCC` (racemic): the inhibition stood at 29%.

For `C=C(CCC(=O)OC)C(=O)OC`, the inhibition was less than 5%.

`C=C(CC(O)C(=O)OCC)C(=O)OCC` (racemic): the inhibition turned out to be 55%.

In the case of `COC(=O)CNC(=O)C(=O)OC`, the inhibition came to 56%.

Consider `CCOC(=O)C(=O)CC1(C(=O)OCC)CC1`, for which the inhibition was found to be 19%.

On to `COC(=O)CCC(=O)OC`, for which the inhibition was less than 5%.

With `C=C(CC(=O)C(=O)OCC)C(=O)OCC`, the inhibition is less than 5%.

For the compound `COC(=O)/C=C/C(=O)OC`, the inhibition was less than 5%.

A further assay relates to THP-1. Briefly: Inhibition of TET in human THP-1 cells assessed as reduction in 5hmc/5mc level at 50 uM incubated for 12 hrs by dot blot analysis relative to control.
Conditions: not given
The format is cell-based. An outline of the steps:
as §1
Regarding `CCOC(=O)C(O)CC1(C(=O)OCC)CC1` (racemic), the inhibition is less than 5%.

In the case of `C=C(CC(C)(O)C(=O)OCC)C(=O)OCC` (racemic), the inhibition was 71%.

Turning to `CCC(CC(=O)C(=O)OC)C(=O)OC` (centres undefined), the inhibition was less than 5%.

For the compound `COC(=O)CCC(=O)C(=O)OC`, the inhibition is less than 5%.

As to `CCOC(=O)C(C)CC(O)C(=O)OCC` (racemic), the inhibition is 14%.

On to `COC(=O)C(=O)CC(C)C(=O)OC` (centres undefined), for which the inhibition is less than 5%.

In the case of `C=C(CC(O)(C(=O)OCC)C(F)(F)F)C(=O)OCC` (racemic), the inhibition was 67%.

On to `COC(=O)CCC(O)C(=O)OC` (centres undefined), for which the inhibition was found to be 18%.

With `C=C(CC(Cl)C(=O)OC)C(=O)OC` (centres undefined), the inhibition is 54%.

On to `C=C(NC(C)=O)C(=O)OC`, for which the inhibition is less than 5%.

As to `C=C(CC(C)O)C(=O)OCC` (racemic), the inhibition was found to be 27%.

`C=C(CC(F)C(=O)OCC)C(=O)OCC` (racemic): the inhibition was determined as 11%.

`C=C(CC(O)(C(=O)OCC)C(C)C)C(=O)OCC` (racemic): the inhibition stood at 37%.

With `CCOC(=O)C(C)CC(F)(F)C(=O)OCC` (centres undefined), the inhibition was 9%.

With `COC(=O)/C=C/C(=O)C(=O)OC`, the inhibition came to 17%.

On to `C=C(CC(F)(F)C(=O)OCC)C(=O)OCC`, for which the inhibition came out at 20%.

As for `C=C(CC(O)(CC)C(=O)OCC)C(=O)OCC` (racemic), the inhibition is 45%.

With `C=C(CCC(=O)OC)C(=O)OC`, the inhibition was 7%.

Regarding `C=C(CC(O)C(=O)OCC)C(=O)OCC` (racemic), the inhibition came to 68%.

As to `COC(=O)CNC(=O)C(=O)OC`, the inhibition came to 62%.

`CCOC(=O)C(=O)CC1(C(=O)OCC)CC1`: the inhibition turned out to be 29%.

Regarding `COC(=O)CCC(=O)OC`, the inhibition was 7%.

Regarding `C=C(CC(=O)C(=O)OCC)C(=O)OCC`, the inhibition is 27%.

Turning to `COC(=O)/C=C/C(=O)OC`, the inhibition worked out at 21%.

The subject of a further assay is THP-1. Put plainly: Inhibition of TET in human THP-1 cells assessed as reduction in 5hmc/5mc level at 100 uM incubated for 12 hrs by dot blot analysis relative to control. Format: cell-based.
Conditions: not given
An outline of the steps:
as §1
For the compound `CCOC(=O)C(O)CC1(C(=O)OCC)CC1` (racemic), the inhibition is less than 5%.

For `C=C(CC(C)(O)C(=O)OCC)C(=O)OCC` (racemic), the inhibition stood at 80%.

Take `CCC(CC(=O)C(=O)OC)C(=O)OC` (centres undefined): the inhibition was less than 5%.

With `COC(=O)CCC(=O)C(=O)OC`, the inhibition was less than 5%.

For the compound `CCOC(=O)C(C)CC(O)C(=O)OCC` (racemic), the inhibition amounted to 41%.

`COC(=O)C(=O)CC(C)C(=O)OC` (centres undefined): the inhibition was less than 5%.

As to `C=C(CC(O)(C(=O)OCC)C(F)(F)F)C(=O)OCC` (racemic), the inhibition was 79%.

As to `COC(=O)CCC(O)C(=O)OC` (centres undefined), the inhibition worked out at 29%.

`C=C(CC(Cl)C(=O)OC)C(=O)OC` (centres undefined): the inhibition came out at 66%.

Take `C=C(NC(C)=O)C(=O)OC`: the inhibition is less than 5%.

Take `C=C(CC(C)O)C(=O)OCC` (racemic): the inhibition came to 47%.

`C=C(CC(F)C(=O)OCC)C(=O)OCC` (racemic): the inhibition came to 41%.

Consider `C=C(CC(O)(C(=O)OCC)C(C)C)C(=O)OCC` (racemic), for which the inhibition stood at 43%.

For the compound `CCOC(=O)C(C)CC(F)(F)C(=O)OCC` (centres undefined), the inhibition came out at 22%.

On to `COC(=O)/C=C/C(=O)C(=O)OC`, for which the inhibition turned out to be 34%.

In the case of `C=C(CC(F)(F)C(=O)OCC)C(=O)OCC`, the inhibition worked out at 29%.

With `C=C(CC(O)(CC)C(=O)OCC)C(=O)OCC` (racemic), the inhibition worked out at 48%.

With `C=C(CCC(=O)OC)C(=O)OC`, the inhibition stood at 22%.

On to `C=C(CC(O)C(=O)OCC)C(=O)OCC` (racemic), for which the inhibition is 73%.

With `COC(=O)CNC(=O)C(=O)OC`, the inhibition was 64%.

Regarding `CCOC(=O)C(=O)CC1(C(=O)OCC)CC1`, the inhibition is 33%.

Take `COC(=O)CCC(=O)OC`: the inhibition turned out to be 15%.

Consider `C=C(CC(=O)C(=O)OCC)C(=O)OCC`, for which the inhibition was 44%.

With `COC(=O)/C=C/C(=O)OC`, the inhibition amounted to 33%.

Another assay addresses T3, Methylcytosine dioxygenase TET2 (Homo sapiens, UniProt Q6N021). Put plainly: Inhibition of recombinant human GST-tagged TET2 (1099 to 1936 residues) expressed in Escherichia coli BL21 (DE3)pLysS assessed as reduction in 5hmc level incubated for 2 hrs by ELISA.
Conditions: not given
Consider `C=C(C[C@@H](O)C(=O)O)C(=O)O`, for which the IC50 is 11 µM.

As for `O=C(O)/C=C/C(=O)C(=O)O`, the 50% inhibitory concentration (IC50) came out at 107 µM.

Regarding `C=C(C[C@H](O)C(=O)O)C(=O)O`, the IC50 came out at 10.5 µM.

The next assay has as its target T3, Methylcytosine dioxygenase TET2. Briefly: Potency index, ratio of IC50 of NOG to IC50 of compound for inhibition of recombinant human GST-tagged TET2 (1099 to 1936 residues) expressed in Escherichia coli BL21 (DE3)pLysS assessed as reduction in 5hmc level incubated for 2 hrs by ELISA.
Conditions: not given
Background: ELISA stands for enzyme-linked immunosorbent assay.
Regarding `C=C(CC(O)C(=O)O)C(=O)O` (centres undefined), the Ratio IC50 stood at 2.

In the case of `C=C(C[C@@H](O)C(=O)O)C(=O)O`, the Ratio IC50 was determined as 2.

Take `C=C(C[C@H](O)C(=O)O)C(=O)O`: the Ratio IC50 came to 2.

The target of another assay is T1, Methylcytosine dioxygenase TET1. Put plainly: Inhibition of recombinant human N-terminal Flag-tagged TET1 (1418 to 2136 residues) expressed in Baculovirus infected Sf9 cells assessed as reduction in 5hmc level incubated for 2 hrs by ELISA.
Conditions: not given
Consider `C=C(CC(O)C(=O)O)C(=O)O` (centres undefined), for which the IC50 amounted to 1500 nM.

A further assay addresses T2, Methylcytosine dioxygenase TET3. Put plainly: Inhibition of recombinant human N-terminal Flag-tagged C-terminal His-tagged TET3 (824 to 1795 residues) expressed in Baculovirus infected Sf9 cells assessed as reduction in 5hmc level incubated for 2 hrs by ELISA.
Conditions: not given
On to `C=C(CC(O)C(=O)O)C(=O)O` (centres undefined), for which the 50% inhibitory concentration (IC50) was determined as 8.8 µM.

The next assay has as its target T3, Methylcytosine dioxygenase TET2. Briefly: Binding affinity to human recombinant TET2 (1099 to 1936) catalytic domain assessed as dissociation constant by micro-scale thermophoresis analysis.
Conditions: not given
Turning to `C=C(CC(O)C(=O)O)C(=O)O` (centres undefined), the equilibrium dissociation constant (Kd) (as a rule, a measure of binding affinity in units of concentration) turned out to be 300 nM.

For another assay the target is unchanged. Briefly: Reversible inhibition of recombinant human GST-tagged TET2 (1099 to 1936 residues) expressed in Escherichia coli BL21 (DE3)pLysS assessed as restoration of enzyme activity in presence of alpha-KG at 20 uM incubated for 2 hrs by ELISA.
Conditions: not given
The procedure, abridged: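 TET2 catalytic domain (100 nM) preincubated with 12.5 µM inhibitor, then α-KG added at increasing concentrations. Anti-5hmC/HRP detection, TMB read at 450 nm; activity expressed relative.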
Take `C=C(CC(O)C(=O)O)C(=O)O` (centres undefined): the inhibition result was “Active”.

For the next assay the target is unchanged. The settings on record: dose 10.0 mM.
`O=C(O)CC[C@@H](O)C(=O)O` returned an inhibition of 33%.

The target is the same in the next assay. The settings on record: dose 50.0 mM.
Take `O=C(O)CC[C@@H](O)C(=O)O`: the inhibition came to 83%.
